A word on the MIC: it is the smallest concentration in the dilution series that meets the test's criterion for growth inhibition.

Converted amounts (≈) assume the structure as drawn.

Holding throughout (assay type): functional
The subject of assay [1] is Helicobacter pylori. Put plainly: Bactericidal activity against Helicobacter pylori J99 assessed as compound concentration causing reduction in viable colony-forming units pre-incubated for 2 hrs followed by incubation at 37 degC under microaerophilic conditions for 72 hrs. A digest of the protocol:
(§1)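 H. pylori J99 came from 24 h cultures on Skirrow's medium (microaerobic, 37 °C) and was resuspended in brain heart infusion. Compound at 100 μg/mL final was mixed with 10^6 CFU/mL bacteria and held 2 h at 37 °C. Controls were BHI alone and amoxicillin at 10 μg/mL. Samples were serially 10-fold diluted in warm PBS and plated in triplicate on Skirrow's (72 h, 37 °C, microaerophilic). Kill was log10 CFU/mL (0 h) minus log10 CFU/mL (2 h).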

The test system of assay [2] is Helicobacter pylori. The assay is described as follows: Bactericidal activity against Helicobacter pylori J99 assessed as reduction in viable colony-forming units pre-incubated for 2 hrs followed by incubation at 37 degC under microaerophilic conditions for 72 hrs. The essentials: as §1
In assay [3] the test system is Staphylococcus aureus. Put plainly: Antibacterial activity against Staphylococcus aureus isolated from tibial osteomyelitis patient assessed as inhibition of visible bacterial growth incubated for 24 hrs at 37 degC by broth microdilution method. The essentials:
(§2)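 MICs were determined by broth microdilution against S. aureus strains maintained on Mueller Hinton agar (24 h, 37 °C). Final compound concentrations ranged from 0.39 to 100 μg/mL. Inoculum was 10^5 CFU/mL final per well, incubated 24 h at 37 °C. MIC was the lowest concentration preventing visible growth. Wells were run in triplicate and the experiment was repeated three times.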
A general note: Dilution methods test growth across graded concentrations, often in twofold steps.

Assay [4] has as its system Staphylococcus aureus. The assay is described as follows: Antibacterial activity against Staphylococcus aureus ATCC 29213 assessed as inhibition of visible bacterial growth incubated for 24 hrs at 37 degC by broth microdilution method. The note with it: ATCC 29213, 24 h. The essentials: as §2
In assay [5] the test system is Staphylococcus aureus. Put plainly: Antibacterial activity against Staphylococcus aureus isolated from tibial leg ulcer patient assessed as inhibition of visible bacterial growth incubated for 24 hrs at 37 degC by broth microdilution method. The essentials: as §2
For assay [6], the system named is Helicobacter pylori. Put plainly: Bactericidal activity against Helicobacter pylori J99 assessed as reduction in viable colony-forming units pre-incubated for 2 hrs followed by incubation at 37 degC under microaerophilic conditions for 72 hrs relative to initial inoculum. The essentials:
as §1

On to `COc1cc(O)c2c(O)c3c(c(-c4c(OC)cc5c(c4O)C(=O)c4c(O)cc(C)cc4C5=O)c2c1)CC(C)OC3=O` (stereo unspecified), for which the Activity in assay [1] was found to be 179.8 µM. For the same compound, the log10CFU/ml in assay [2] was 0.42. In addition, the MIC in assay [3], in assay [4] and in assay [5] was 89.9 µM (≈ 50 µg/mL) in each case.

With `COc1cc(O)c2c(O)c3c(c(-c4c(OC)cc5c(c4O)C(=O)c4c(O)cc(C)c(OC)c4C5=O)c2c1)CC(C)OC3=O` (stereo unspecified), the values for the Activity in assay [1] and in assay [6] were 170.6 µM and greater than 99.9%, respectively. For the same compound, the log10CFU/ml in assay [2] is 6. Also, the minimal inhibitory concentration (MIC) was 10.7 µM (≈ 6.28 µg/mL) in assay [3], 10.7 µM (≈ 6.28 µg/mL) in assay [4] and 2.7 µM (≈ 1.58 µg/mL) in assay [5].

Regarding `CC1(C)S[C@@H]2[C@H](NC(=O)[C@H](N)c3ccc(O)cc3)C(=O)N2[C@H]1C(=O)O` [AMOXICILLIN], in assay [1], the Activity is 274 µM. Also, the log10CFU/ml in assay [2] is given as 0.51.

Take `NC[C@H]1O[C@H](O[C@H]2[C@H](O)[C@@H](O[C@H]3O[C@H](CO)[C@@H](O)[C@H](N)[C@H]3O)[C@H](N)C[C@@H]2N)[C@H](O)[C@@H](O)[C@@H]1O` [KANAMYCIN]: the MIC in assay [3], in assay [4] and in assay [5] was 8.3 µM (≈ 4.02 µg/mL) each time.

Values taken from ChEMBL document CHEMBL3580550, “Antibacterial Polyketide Heterodimers from Pyrenacantha kaurabassana Tubers” (2015).
